According to ChEMBL document CHEMBL4024790 (J Med Chem, 2018):
Activity calls are given as the source filed them. No cut-off for these calls is given here.

How the values were obtained:
Canis familiaris [1] = species on record: Canis familiaris; experiment: Toxicity in dog assessed as effect on CNS up to 1 month by microscopic method; parameters: species or system Canis lupus familiaris; details: in vivo
[2] = Cmax in beagle dog at 5 mg/kg, po administered via gavage by LC-MS/MS analysis; type: ADME, organism-based, Canis lupus familiaris; parameters: dose 5 mg/kg, route oral; details: in vivo
[3] = Terminal half life in beagle dog at 0.3 mg/kg, iv by LC-MS/MS analysis; type: ADME, organism-based, Canis lupus familiaris; details: in vivo, read-out: beta t1/2 (converted)
How it was run: (§1)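 Single iv dose to male Wistar-Han rats (1 mg/kg) or dogs (0.3 mg/kg), given as a solution in 20% (w/v) SBECD with HCl. Dose volume 1 mL/kg in rats and 0.4 mL/kg in dogs. Blood taken by carotid artery cannula from 2 min to 24 h into K2EDTA (rat) or K3EDTA (dog) tubes. Plasma analysed by LC-MS/MS with positive electrospray after acetonitrile precipitation with internal standard.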

Mus musculus [4] = species on record: Mus musculus; experiment: Effect on cAMP level in CD-1 mouse brain cortex by immunoassay; type: functional
How it was run: (§2)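 CD-1 mice dosed SC (solution in 20% SBE-β-CD with 2 molar equivalents 1N HCl, 1 mL/kg); euthanized by focused microwave irradiation of brain; cortex, striatum, hippocampus homogenized in 0.5 N HCl, centrifuged; cyclic nucleotides in supernatant by enzyme immunoassay. Unbound brain exposure from satellite animals; dose-response and time-course data combined with linear model; one-way ANOVA with Fisher's PLSD.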

Cytochrome P450 2C9 = Cytochrome P450 2C9 (Homo sapiens, UniProt P11712); experiment: Time-dependant inhibition of recombinant human CYP2C9; type: ADME; details: recombinant enzyme
Chain of Cytochrome P450 2C9 (P11712 whole entry): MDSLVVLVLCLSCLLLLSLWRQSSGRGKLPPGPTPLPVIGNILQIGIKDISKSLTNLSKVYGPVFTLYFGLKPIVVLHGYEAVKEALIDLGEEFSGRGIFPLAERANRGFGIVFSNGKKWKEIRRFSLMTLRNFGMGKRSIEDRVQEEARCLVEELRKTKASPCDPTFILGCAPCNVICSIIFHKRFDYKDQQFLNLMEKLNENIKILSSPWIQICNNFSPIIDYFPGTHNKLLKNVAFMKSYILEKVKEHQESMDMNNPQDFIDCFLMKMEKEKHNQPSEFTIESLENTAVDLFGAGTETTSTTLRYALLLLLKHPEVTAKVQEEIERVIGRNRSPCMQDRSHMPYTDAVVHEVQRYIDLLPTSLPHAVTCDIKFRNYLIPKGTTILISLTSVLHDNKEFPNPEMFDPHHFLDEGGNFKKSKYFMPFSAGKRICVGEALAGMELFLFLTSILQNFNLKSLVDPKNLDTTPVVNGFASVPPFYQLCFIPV

Canis familiaris [5] = species on record: Canis familiaris; experiment: Toxicity in dog assessed as effect on vasculature up to 1 month by microscopic method; parameters: species or system Canis lupus familiaris; details: in vivo
Cytochrome P450 2B6 [6] = target: T1, Cytochrome P450 2B6 (Homo sapiens, UniProt P20813); experiment: Time-dependant inhibition of recombinant human CYP2B6; type: ADME; details: recombinant enzyme
T1 sequence (P20813 whole entry): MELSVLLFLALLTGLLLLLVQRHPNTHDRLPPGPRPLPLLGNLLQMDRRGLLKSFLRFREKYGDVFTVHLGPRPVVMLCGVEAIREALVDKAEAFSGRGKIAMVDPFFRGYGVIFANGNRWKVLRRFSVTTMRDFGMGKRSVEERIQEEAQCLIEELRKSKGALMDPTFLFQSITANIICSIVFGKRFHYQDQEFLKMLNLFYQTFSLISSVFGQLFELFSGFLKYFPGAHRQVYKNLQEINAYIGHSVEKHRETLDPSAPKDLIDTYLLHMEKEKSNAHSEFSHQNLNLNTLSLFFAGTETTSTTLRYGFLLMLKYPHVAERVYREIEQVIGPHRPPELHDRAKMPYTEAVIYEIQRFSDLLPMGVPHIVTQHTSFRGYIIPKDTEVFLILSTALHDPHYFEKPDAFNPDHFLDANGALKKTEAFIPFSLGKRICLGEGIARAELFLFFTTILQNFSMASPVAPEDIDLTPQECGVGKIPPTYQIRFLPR

Mus musculus [7] = species on record: Mus musculus; experiment: Increase in cGMP level in CD-1 mouse brain hippocampus assessed per nM of unbound brain concentration by immunoassay; type: functional
How it was run: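 CD-1 mice given compound; brains fixed by focused microwave irradiation, and cortex, striatum and hippocampus dissected and homogenized in 0.5 N HCl, then centrifuged. cGMP in the supernatant measured by enzyme immunoassay. Unbound brain concentration taken from satellite animals. Dose-response and time-course data combined, and a linear Cbu–cGMP model fitted. The Cbu E50 is the projected Cbu giving a 50% rise in cGMP. Statistics by one-way ANOVA with Fisher's PLSD, p<0.05.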

[8] = Drug metabolism in rat hepatocytes assessed as 1-(7-methyl-5-(1-methyl-5-(5-(trifluoromethyl)pyridin-2-yl)-1H-pyrazol-4-yl)imidazo[1,5-f][1,2,4]triazin-4-yl)azetidin-3-ol formation at 1 to 50 uM after 1 hr by LC-MS/MS analysis; type: ADME, cell-based, Hepatocyte
How it was run: (§3)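 Rat, dog or human liver microsomes or hepatocytes (P450 0.35–0.5 µM final) incubated with compound at 1, 10 or 50 µM in 100 mM phosphate buffer with 1 mM NADP regenerating system, 37°C for 1 h; quenched with 4 volumes acetonitrile, centrifuged, supernatant evaporated, reconstituted in 5% aqueous acetonitrile and analysed by reversed-phase LC.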

Rattus norvegicus [9] = experiment: Effect on risperidone-induced antipsychotic activity in Long Evans rat at 0.32 to 3.2 mg/kg, sc by conditioned avoidance responding assay; type: functional, organism-based
How it was run: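 Rats dosed SC at 0.32, 1.0 and 3.2 mg/kg; conditioned avoidance responding also run in combination with risperidone 0.032 mg/kg.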

[10] = Oral bioavailability in Wistar Han rat at 5 mg/kg administered via gavage by LC-MS/MS analysis; type: ADME, organism-based; details: in vivo
Mus musculus [11] = species on record: Mus musculus; experiment: Increase in cGMP level in CD-1 mouse brain cortex assessed per nM of unbound brain concentration by immunoassay; type: functional; how it was run: as §2
Mus musculus [12] = species on record: Mus musculus; experiment: Increase in cGMP level in CD-1 mouse brain cortex assessed as unbound brain concentration required to show the effect by immunoassay; type: functional; how it was run: as §2
Mus musculus [13] = species on record: Mus musculus; experiment: Effect on cAMP level in CD-1 mouse brain hippocampus by immunoassay; type: functional; how it was run: as §2
[14] = Intrinsic clearance in human hepatocytes; type: ADME, cell-based, Hepatocyte; details: read-out: CLH
Cytochrome P450 2D6 = Cytochrome P450 2D6 (Homo sapiens, UniProt P10635); experiment: Time-dependant inhibition of recombinant human CYP2D6; type: ADME; details: recombinant enzyme
Chain of Cytochrome P450 2D6 (P10635 whole entry): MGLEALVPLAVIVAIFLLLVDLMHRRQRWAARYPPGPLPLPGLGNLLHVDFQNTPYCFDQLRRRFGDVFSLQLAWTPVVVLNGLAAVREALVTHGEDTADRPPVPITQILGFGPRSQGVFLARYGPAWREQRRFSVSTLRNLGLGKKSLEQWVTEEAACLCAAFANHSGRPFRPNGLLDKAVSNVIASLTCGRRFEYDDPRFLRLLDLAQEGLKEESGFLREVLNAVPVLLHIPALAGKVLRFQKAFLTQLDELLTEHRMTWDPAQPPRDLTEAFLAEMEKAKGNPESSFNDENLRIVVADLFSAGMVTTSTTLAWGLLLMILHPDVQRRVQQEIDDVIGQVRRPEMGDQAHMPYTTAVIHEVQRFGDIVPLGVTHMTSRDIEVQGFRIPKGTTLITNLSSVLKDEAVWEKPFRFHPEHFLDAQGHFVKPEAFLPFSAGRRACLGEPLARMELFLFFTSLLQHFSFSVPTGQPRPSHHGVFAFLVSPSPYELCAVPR

Cytochrome P450 2C19 = Cytochrome P450 2C19 (Homo sapiens, UniProt P33261); experiment: Time-dependant inhibition of recombinant human CYP2C19; type: ADME; details: recombinant enzyme
Chain of Cytochrome P450 2C19 (P33261 whole entry): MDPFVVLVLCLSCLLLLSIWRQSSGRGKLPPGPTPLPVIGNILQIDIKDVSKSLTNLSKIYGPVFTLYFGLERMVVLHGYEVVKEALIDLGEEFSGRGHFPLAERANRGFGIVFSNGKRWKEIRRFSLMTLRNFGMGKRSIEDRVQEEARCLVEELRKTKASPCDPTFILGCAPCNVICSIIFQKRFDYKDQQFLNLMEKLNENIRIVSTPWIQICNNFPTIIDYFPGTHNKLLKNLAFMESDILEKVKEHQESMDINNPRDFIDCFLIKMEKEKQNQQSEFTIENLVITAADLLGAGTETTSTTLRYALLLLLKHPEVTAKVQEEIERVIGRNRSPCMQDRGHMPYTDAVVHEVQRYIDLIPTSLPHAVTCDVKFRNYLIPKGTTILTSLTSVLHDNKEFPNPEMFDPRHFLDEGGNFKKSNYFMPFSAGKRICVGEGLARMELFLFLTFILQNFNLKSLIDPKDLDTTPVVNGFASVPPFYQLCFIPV

[15] = AUC (0 to infinity) in Wistar Han rat at 1 mg/kg, iv by LC-MS/MS analysis; type: ADME, organism-based; parameters: dose 1 mg/kg, time infinity, route intravenous; details: in vivo
How it was run: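 Male Wistar-Han rats received a single IV dose as a solution in 20% (w/v) sulfobutylether-β-cyclodextrin with hydrochloric acid. Blood was drawn by carotid artery cannula into K2EDTA at set times from 2 min to 24 h. Plasma was acetonitrile-precipitated with internal standard and run by positive-ESI LC-MS/MS against standards of 0.61–625 ng/mL. AUC was extrapolated from time 0 to infinity.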

Mus musculus [16] = experiment: In vivo effect on phosphorylated CREB level in CD-1 mouse brain cortex by immunoassay; type: functional, organism-based
[17] = Plasma clearance in Wistar Han rat at 1 mg/kg, iv by LC-MS/MS analysis; type: ADME, organism-based; how it was run: as §1
Canis familiaris [18] = experiment: Toxicity in dog assessed as effect on vasculature up to 15 mg/kg/day, po for 14 days by microscopic method; type: organism-based, Canis lupus familiaris; details: in vivo, 336 h
Cytochrome P450 2B6 [19] = target: T1, Cytochrome P450 2B6; experiment: Inhibition of recombinant human CYP2B6; type: ADME; details: recombinant enzyme
[20] = Drug metabolism in human hepatocytes assessed as 1-(7-methyl-5-(1-methyl-5-(5-(trifluoromethyl)pyridin-2-yl)-1H-pyrazol-4-yl)imidazo[1,5-f][1,2,4]triazin-4-yl)azetidin-3-ol formation at 1 to 50 uM after 1 hr by LC-MS/MS analysis; type: ADME, cell-based, Hepatocyte; how it was run: as §3
Rattus norvegicus [21] = species on record: Rattus norvegicus
Mus musculus [22] = experiment: In vivo effect on phosphorylated CREB level in CD-1 mouse brain striatum by immunoassay; type: functional, organism-based
Rattus norvegicus [23] = species on record: Rattus norvegicus; experiment: Toxicity in rat assessed as effect on vasculature up to 1 month by microscopic method; details: in vivo
[24] = Terminal half life in Wistar Han rat at 1 mg/kg, iv by LC-MS/MS analysis; type: ADME, organism-based; details: in vivo, read-out: beta t1/2 (converted); how it was run: as §1
[25] = Plasma clearance in beagle dog at 0.3 mg/kg, iv by LC-MS/MS analysis; type: ADME, organism-based, Canis lupus familiaris; how it was run: as §1

Question: Which Activity (Canis familiaris [1]) does the source give for `Cc1nc(-c2cnn(C)c2-c2ccc(C(F)(F)F)cn2)c2c(N3CCC3)ncnn12` [PF-05180999] here?
Answer: The Activity was “Toxic”.

Question: What about the Cmax [2] of the same molecule?
Answer: The Cmax was 1770 ng/mL.

Question: And the half-life [3]?
Answer: The half-life was 5 h.

Question: What about the Activity (Mus musculus [4]) of the same molecule?
Answer: Its Activity is “inactive”.

Question: What about the TDI (Cytochrome P450 2C9) of the same molecule?
Answer: The TDI was “Not Active”.

Question: What about the Activity (Canis familiaris [5]) of the same molecule?
Answer: The Activity was “Non-Toxic”.

Question: What about the TDI (Cytochrome P450 2B6 [6]) of the same molecule?
Answer: Its TDI is “Not Active”.

Question: And the Activity (Mus musculus [7])?
Answer: The Activity was 0.43%.

Question: What about the Drug metabolism [8] of the same molecule?
Answer: Its Drug metabolism is “Metabolite_Detected”.

Question: And the Activity (Rattus norvegicus [9])?
Answer: Its Activity is “inactive”.

Question: What about the bioavailability [10] of the same molecule?
Answer: The bioavailability was 44%.

Question: And the Activity (Mus musculus [11])?
Answer: The Activity was 0.63%.

Question: And the fEC50 (Mus musculus [12])?
Answer: Its fEC50 is 79.4 nM.

Question: What about the Activity (Mus musculus [13]) of the same molecule?
Answer: The Activity was “inactive”.

Question: And the CLint scaled [14]?
Answer: Its CLint scaled is 44 mL/min/kg.

Question: What about the TDI (Cytochrome P450 2D6) of the same molecule?
Answer: Its TDI is “Not Active”.

Question: And the TDI (Cytochrome P450 2C19)?
Answer: The TDI was “Not Active”.

Question: And the AUC(0-inf) [15]?
Answer: Its AUC(0-inf) is 141 ng·h/mL.

Question: And the Activity (Mus musculus [16])?
Answer: The Activity was “inactive”.

Question: What about the clearance [17] of the same molecule?
Answer: The clearance was 122 mL/min/kg.

Question: And the Activity (Canis familiaris [18])?
Answer: Its Activity is “Non-Toxic”.

Question: What about the “inhibition (INH)” value (Cytochrome P450 2B6 [19]) of the same molecule?
Answer: The value was “Not Active”.

Question: What about the Drug metabolism [20] of the same molecule?
Answer: The Drug metabolism was “Metabolite_Detected”.

Question: What about the fIC50 (Rattus norvegicus [21]) of the same molecule?
Answer: The fIC50 was 9 nM.

Question: What about the Activity (Mus musculus [22]) of the same molecule?
Answer: The Activity was “inactive”.

Question: What about the Activity (Rattus norvegicus [23]) of the same molecule?
Answer: The Activity was “Non-Toxic”.

Question: What about the half-life [24] of the same molecule?
Answer: Its half-life is 1.1 h.

Question: And the clearance [25]?
Answer: The clearance was 12.3 mL/min/kg.
